Data taken from PMC6982540 (Nature chemical biology, 2019).

What was measured:
[1] = system: PTP1B–14-3-3ζ association; assay type: cell-based
[2] = system: PTP1B; experiment: PTP1B catalytic activity; assay type: cell-based; conditions: EGF 100 ng/ml, pNPP, N=3 independent experiments
[3] = system: PTP1B; experiment: cysteinyl-labeling assay; assay type: cell-based; conditions: EGF 100 ng/ml, indicated times; three independent experiments
[4] = system: 14-3-3ζ; experiment: pTyr loop derived-peptide pulldown from HEK293T lysates, iTRAQ LC-MS/MS; assay type: binding, human
[5] = system: PTP1B-OX(P); experiment: SPR; assay type: binding; conditions: 14-3-3ζ 5000 nM (Fig. 2c), HBS-N pH 7.4, 25 °C
Procedure, shortened: (§1)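 His-PTP1B (1–321) kept in TCEP. For oxidized, phosphorylated form: H2O2 oxidation (250 μM, 10 min, RT), desalting into reductant-free kinase buffer, AKT phosphorylation 16 h at 30°C. Captured on Ni2+-activated NTA chip (2.7 μM injected); reference cell had no NiCl2. 14-3-3ζ in HBS-N pH 7.4 injected at 30 μl/min, 3 min dissociation, 2 M NaCl regeneration, 25 °C.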

[6] = system: reduced PTP1B; experiment: in vitro pull-down of reduced PTP1B with 14-3-3ζ; assay type: binding; conditions: 50 nM PTP1B-R, 5 μM 14-3-3ζ, pH 7.4, 2 hours at 4°C, immunoblot
Procedure, shortened: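 Bacterial His-PTP1B (1–321) kept in 1 mM TCEP; GST-14-3-3ζ purified on glutathione agarose. Reduced PTP1B 50 nM with 14-3-3ζ 5 μM in HEPES binding buffer (BSA, Tween, pH 7.4), 2 h at 4°C. Glutathione agarose capture 1 h at 4°C, three washes, SDS-PAGE; immunoblot with anti-PTP1B and anti-GST.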

[7] = system: reduced PTP1B (PTP1B-R); experiment: SPR; assay type: binding; conditions: 14-3-3ζ 5000 nM (Fig. 2c), HBS-N pH 7.4, 25 °C
Procedure, shortened: as §1

EGF: epidermal growth factor, 100 ng/ml, used to activate EGFR
PTP1B–14-3-3ζ association following EGF ([1]; EGF 100 ng/ml, 0-10 min, HEK293T, three independent experiments): transient association between PTP1B and 14-3-3ζ between 2 to 5 minutes | PTP1B activity after EGF 10 min [2]: mostly recovered | reversible oxidation (biotinylation) of PTP1B, EGF [3]: PTP1B biotinylation was detected in a transient manner at 1 and 2 minutes

CKNRNRYRDVS [pTyr loop-derived-peptide]
enrichment of 14-3-3ζ by peptide bait (iTRAQ) ([4]; HEK293T lysate, 90 minutes at 4 °C, vs cysteine control beads): one of the most abundant proteins, and the most abundant 14-3-3 isoform | nature of interaction of unphosphorylated loop peptide with 14-3-3ζ ([4]; concluded from SPR compared with MS analysis): occurs indirectly via a protein intermediate

14-3-3ζ: bacterially expressed, purified GST-14-3-3-ζ protein
SPR binding of 14-3-3ζ to oxidized, phosphorylated PTP1B [5]: specifically binds to PTP1B in its oxidized and phosphorylated inactive state | interaction of 14-3-3ζ with reduced PTP1B, in vitro pull-down [6]: no interaction occurred with reduced PTP1B | SPR binding of 14-3-3ζ to active reduced PTP1B [7]: not to the active reduced form of the enzyme

CC(=O)N[C@@H](CS)C(=O)O [NAC, N-acetylcysteine, reference compound]
PTP1B–14-3-3ζ association in cells, NAC ([1]; NAC 1 mM, 1 h, EGF stimulation, two independent experiments (Fig. 1d)): Redox-dependent association between PTP1B and 14-3-3ζ was confirmed
